The source of these data is ChEMBL document CHEMBL4414673, “The DESIGNER Approach Helps Decipher the Hypoglycemic Bioactive Principles of Artemisia dracunculus (Russian Tarragon)” (J Nat Prod, 2019).

The source made the active and inactive calls. The rule behind the calls is not given here.

Data set [1] deals with Mus musculus. Briefly: Effect on insulin signalling in high fat diet-induced obese C57BL/6J mouse assessed as increase in AKT phosphorylation at serine […] residue in skeletal muscle at 100 to 300 mg/kg administered via gavage for 2 weeks and measured after 6 hrs post dose by Western blot analysis. Format: functional, organism-based. In a few lines: (§1)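 Male C57BL/6J mice, singly housed, were fed a 60% kcal fat diet from 4 weeks of age for 16 weeks and acclimated to gavage for 2 weeks. They got one gavage dose of 100 or 300 mg/kg in Labrasol vehicle and were euthanized at 6 h. Muscle, liver or gonadal fat was lysed in HEPES/Igepal buffer, and 50 μg protein was immunoblotted with chemiluminescent detection.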
On the technique in general: In western blotting, separated proteins are transferred to a membrane and probed.

The test system of data set [2] is Mus musculus. The experiment in a line: Effect on insulin signalling in high fat diet-induced obese C57BL/6J mouse assessed as effect on AKT phosphorylation at threonine 308 residue expression in liver at 100 to 300 mg/kg administered via gavage for 2 weeks and measured after 6 hrs post dose by Western blot analysis. Format: functional, organism-based. The method in brief: as §1

Data set [3] deals with RAC-alpha serine/threonine-protein kinase (Mus musculus) (UniProt P31750). The experiment in a line: Activation of insulin signalling in palmitate-induced insulin resistant mouse C2C12 cells assessed as upregulation of AKT phosphorylation at threonine 308 and Ser273 residue at 10 ug/ml by Western blot analysis. The class given is cell-based. The method in brief: (§2)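 C2C12 myoblasts were grown in high-glucose (25 mM) DMEM with 10% FBS and differentiated with 2% horse serum, then switched to low-glucose (5 mM) medium. Insulin resistance was induced with palmitate. Myotubes were treated at 10 μg/mL, exposed to insulin for 10 min and harvested. Total and phosphorylated signaling proteins were analysed by Western blot.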

Data set [4] deals with Mus musculus. The experiment in a line: Effect on insulin signalling in high fat diet-induced obese C57BL/6J mouse assessed as increase in IR-beta phosphorylation at tyrosine 1150 residue at 100 to 300 mg/kg administered via gavage for 2 weeks and measured after 6 hrs post dose by Western blot analysis. Format: functional, organism-based. In a few lines:
as §1

Data set [5] is described as follows: Toxicity in high fat diet-induced obese C57BL/6J mouse assessed as effect on body weight at 100 to 300 mg/kg administered via gavage for 2 weeks and measured after 6 hrs post dose. The settings on record: in vivo, po. The class given is organism-based. The method in brief:
(§3)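 Male C57BL/6J mice on a 60% kcal fat diet from 4 weeks of age were weighed weekly. Body weights at 20 weeks of age are reported for mice randomized to the gavage treatment groups, as mean ± SD versus vehicle.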

The test system of data set [6] is Mus musculus. Briefly: Effect on insulin signalling in high fat diet-induced C57BL/6J mouse assessed as AKT phosphorylation at Ser […] residue in adipose tissue at 100 to 300 mg/kg administered via gavage for 2 weeks and measured after 6 hrs post dose by Western blot analysis. Format: functional, organism-based. In a few lines:
as §1

The test system of data set [7] is Mus musculus. The experiment in a line: Hypoglycemic activity in high fat diet-induced obese C57BL/6J mouse assessed as reduction in blood glucose level at 100 to 300 mg/kg […] and measured after 6 hrs post dose. Format: functional, organism-based. The method in brief:
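Obese male C57BL/6J mice (60% kcal fat diet for 16 weeks, gavage-acclimated for 2 weeks) received one oral gavage dose of 100 or 300 mg/kg in Labrasol. Fasting whole-blood glucose was read by glucometer at baseline and hourly. Results are given as mg/dL and % change from baseline at 6 h, mean ± SD versus vehicle.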

Data set [8] concerns Mus musculus. The experiment in a line: Effect on insulin signalling in high fat diet-induced obese C57BL/6J mouse assessed as effect on AKT phosphorylation at threonine 308 residue expression in adipose tissue at 100 to 300 mg/kg administered via gavage for 2 weeks and measured after 6 hrs post dose by Western blot analysis. The class given is functional, organism-based. In a few lines: as §1

Data set [9] is described as follows: Toxicity in high fat diet-induced C57BL/6J mouse assessed as upregulation of total AKT expression in adipose tissue at 300 mg/kg administered via gavage for 2 weeks and measured after 6 hrs post dose by Western blot analysis. Format: organism-based. The following applies: in vivo, po. The method in brief:
as §1

The subject of data set [10] is Mus musculus. The experiment in a line: Effect on total IRbeta expression in high fat diet-induced obese C57BL/6J mouse skeletal muscle at 100 to 300 mg/kg administered via gavage for 2 weeks and measured after 6 hrs post dose by Western blot analysis. Format: organism-based. The settings on record: in vivo, po. The method in brief: as §1
For data set [11], the system named is Mus musculus. Briefly: Hypoglycemic activity in high fat diet-induced obese C57BL/6J mouse assessed as increase in insulin level at 300 mg/kg administered via gavage […] and measured after 6 hrs post dose. The class given is functional, organism-based. In a few lines:
(§4)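 Diet-induced obese male C57BL/6J mice were given one gavage dose (100 or 300 mg/kg, Labrasol vehicle). Fasting plasma insulin and C-peptide (ng/mL) were measured by ELISA 6 h after dosing, as mean ± SD versus vehicle.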

Data set [12] deals with Mus musculus. Briefly: Effect on insulin signalling in high fat diet-induced C57BL/6J mouse assessed as AKT phosphorylation at Ser […] residue in liver at 100 to 300 mg/kg administered via gavage for 2 weeks and measured after 6 hrs post dose by Western blot analysis. Format: functional, organism-based. In a few lines: as §1
Data set [13] deals with Glycogen synthase kinase-3 alpha/beta (Mus musculus) (UniProt Q9WV60+Q2NL51). Briefly: Activation of insulin signalling in palmitate-induced insulin resistant mouse C2C12 cells assessed as increase GSK-3 alpha/beta phosphorylation at 10 ug/ml by Western blot analysis. The class given is cell-based. In a few lines: as §2
The test system of data set [14] is C2C12. Briefly: Activation of insulin signalling in palmitate-induced insulin resistant mouse C2C12 cells assessed as increase in glycogen level at 10 ug/ml. Format: functional, cell-based. In a few lines:
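Palmitate-treated, insulin-resistant C2C12 myotubes (differentiated in 2% horse serum, low-glucose DMEM) were treated at 10 μg/mL and exposed to insulin for 10 min before harvest. Glycogen was measured with a kit assay and expressed as ng released glucose/μg protein.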

Data set [15] deals with Mus musculus. Briefly: Effect on insulin signalling in high fat diet-induced obese C57BL/6J mouse assessed as increase in PI3K-P85 expression in skeletal muscle at 100 mg/kg administered via gavage for 2 weeks and measured after 6 hrs post dose by Western blot analysis. The class given is functional, organism-based. The method in brief:
as §1

Data set [16] deals with Mus musculus. Briefly: Hypoglycemic activity in high fat diet-induced obese C57BL/6J mouse assessed as increase in C-peptide level at 100 to 300 mg/kg […] and measured after 6 hrs post dose. Format: functional, organism-based. In a few lines: as §4
The nature of data set [17]: Toxicity in high fat diet-induced obese C57BL/6J mouse assessed as effect on body weight at 300 mg/kg administered via gavage for 2 weeks and measured after 6 hrs post does. The class given is organism-based. The following applies: in vivo, po. In a few lines: as §3

Chain of RAC-alpha serine/threonine-protein kinase (Mus musculus) (P31750 whole entry): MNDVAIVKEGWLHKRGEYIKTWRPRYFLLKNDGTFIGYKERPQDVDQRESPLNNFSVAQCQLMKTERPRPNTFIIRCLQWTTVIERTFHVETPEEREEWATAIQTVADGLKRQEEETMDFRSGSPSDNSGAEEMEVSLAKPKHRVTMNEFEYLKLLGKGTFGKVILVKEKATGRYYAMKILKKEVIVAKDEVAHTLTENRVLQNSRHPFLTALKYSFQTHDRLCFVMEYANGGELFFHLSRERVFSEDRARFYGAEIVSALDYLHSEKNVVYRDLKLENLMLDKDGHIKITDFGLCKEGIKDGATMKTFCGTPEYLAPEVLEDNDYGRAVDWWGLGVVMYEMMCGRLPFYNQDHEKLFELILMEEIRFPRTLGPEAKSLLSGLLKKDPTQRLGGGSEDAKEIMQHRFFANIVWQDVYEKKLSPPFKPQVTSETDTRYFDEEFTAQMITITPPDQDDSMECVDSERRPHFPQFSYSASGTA
Chain of Glycogen synthase kinase-3 alpha/beta (Mus musculus) (Q2NL51 whole entry, looked up): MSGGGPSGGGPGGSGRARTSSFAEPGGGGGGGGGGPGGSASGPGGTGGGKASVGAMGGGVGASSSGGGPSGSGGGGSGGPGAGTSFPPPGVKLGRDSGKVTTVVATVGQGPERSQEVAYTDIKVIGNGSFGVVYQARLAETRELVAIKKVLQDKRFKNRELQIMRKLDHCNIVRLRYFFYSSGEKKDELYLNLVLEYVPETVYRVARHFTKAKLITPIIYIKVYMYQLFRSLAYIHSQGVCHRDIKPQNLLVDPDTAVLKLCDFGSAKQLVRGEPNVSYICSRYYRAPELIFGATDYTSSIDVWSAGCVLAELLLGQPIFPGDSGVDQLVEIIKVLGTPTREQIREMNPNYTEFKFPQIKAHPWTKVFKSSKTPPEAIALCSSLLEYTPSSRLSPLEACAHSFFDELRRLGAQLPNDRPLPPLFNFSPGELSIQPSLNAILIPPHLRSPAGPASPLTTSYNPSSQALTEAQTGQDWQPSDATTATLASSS
Chain of Glycogen synthase kinase-3 alpha/beta (Mus musculus) (Q9WV60 whole entry, looked up): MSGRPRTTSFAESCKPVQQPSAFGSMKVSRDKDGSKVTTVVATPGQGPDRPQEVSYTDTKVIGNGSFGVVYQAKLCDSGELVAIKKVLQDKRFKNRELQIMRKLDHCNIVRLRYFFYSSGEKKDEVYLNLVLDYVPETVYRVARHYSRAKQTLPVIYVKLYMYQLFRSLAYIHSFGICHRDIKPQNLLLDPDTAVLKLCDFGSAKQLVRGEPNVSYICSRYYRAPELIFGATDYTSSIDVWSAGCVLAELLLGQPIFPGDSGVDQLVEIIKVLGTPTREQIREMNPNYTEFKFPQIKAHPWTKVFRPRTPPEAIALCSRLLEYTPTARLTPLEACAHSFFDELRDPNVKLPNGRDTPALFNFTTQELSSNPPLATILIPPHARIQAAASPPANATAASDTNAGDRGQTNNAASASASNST

Take `COc1ccc(CCC(=O)c2ccc(O)cc2O)cc1`: the outcome in [1], in [3], in data set [7], in data set [11], in [12] and in data set [13] was Active. For the same compound, the result in data set [14], in data set [15] and in data set [16] was Active. The outcome in data set [2], in data set [4], in [6] and in data set [8] was inactive. Further, the values for the Activity entry in data set [5], in [9] and in data set [10] were “Non-Toxic”, “Toxic” and “Non-Toxic”, respectively.

Take `CN(C)C(=N)N=C(N)N` [METFORMIN]: the Activity result in data set [17] is “Non-Toxic”.
